How the values were obtained:
[1] = target: T1, GPR35 (Homo sapiens, UniProt Q9HC97); type: cell-based; conditions: 10 μM Zaprinast as agonist
Method in brief: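 Antagonism measured against a 10 μM Zaprinast agonist challenge in U2OS cells permanently expressing HA-GPR35a and βarr2-GFP. Concentration-effect curves for agonist-mediated receptor activation were analysed by nonlinear regression and fitted to sigmoidal dose-response curves to obtain IC50.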

[2] = target: T1, GPR35; conditions: read-out: IC50, antagonism at GPR35; previously identified screening hits; cited from earlier work

T1 sequence (Q9HC97 whole entry): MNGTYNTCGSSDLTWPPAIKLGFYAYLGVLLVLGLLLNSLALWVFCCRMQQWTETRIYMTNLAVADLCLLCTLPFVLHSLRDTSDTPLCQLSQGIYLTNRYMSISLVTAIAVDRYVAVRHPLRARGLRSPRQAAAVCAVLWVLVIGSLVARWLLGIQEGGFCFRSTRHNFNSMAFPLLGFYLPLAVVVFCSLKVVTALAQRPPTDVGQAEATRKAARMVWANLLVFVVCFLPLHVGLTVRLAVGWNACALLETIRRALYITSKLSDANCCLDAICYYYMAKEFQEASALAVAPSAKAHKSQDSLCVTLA

In the case of `O=C(Nc1ccc2nc(SCc3ccc(Cl)cc3)sc2c1)c1ccccc1C(=O)N1CCCCC1` [Compound 2], the “activity as GPR35 antagonist (in words)” value [1] is reported as “devoid of activity”.

In the case of `O=C(Nc1ccc2nc(SCc3ccc(Cl)cc3)sc2c1)c1ccccc1C(=O)N1CCCC1` [Compound 3], the “activity as GPR35 antagonist (in words)” value [1] is reported as “devoid of activity”.

With `O=C(Nc1ccc2nc(SCc3ccncc3)sc2c1)c1ccccc1C(=O)N1CCOCC1` [Compound 9] the “activity as GPR35 antagonist (in words)” value [1] was “inactive”.

In the case of `CNC(=S)NN=Cc1c(C(=O)OC)cnn1-c1ccc(F)cc1F` [Compound 13], the IC50 [2] is listed as 160 nM.

— paper PMC5335871 (Bioorganic & medicinal chemistry letters, 2016)
